In ChEMBL document CHEMBL1157638, “Fluorescent epigenetic small molecule induces expression of the tumor suppressor ras-association domain family 1A and inhibits human prostate xenograft” (J Med Chem, 2010):
Active and inactive are the calls of the source. The calls are words filed in the database; no cut-off is given here.

Legend:
HOP-62 = assay: Growth inhibition of human HOP62 cells assessed as cell growth at 100 nM relative to untreated control; type: functional; conditions: read-out: Activity
Outline: (§1)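 Run externally at the National Cancer Institute as a 59-cell-line panel screen, with concentrations up to 100 μM. Growth was scored relative to control, where negative growth or total cell kill was possible. Data are in the Supporting Information.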

NCI-H23 [1] = assay: Growth inhibition of human NCI-H23 cells assessed as cell growth at 100 nM relative to untreated control; type: functional; conditions: read-out: Activity
SF-539 [2] = assay: Growth inhibition of human SF539 cells assessed as cell growth at 100 nM relative to untreated control; type: functional; conditions: read-out: Activity
SK-MEL-28 = assay: Growth inhibition of human SK-MEL-28 cells assessed as cell growth at 100 nM relative to untreated control; type: functional; conditions: read-out: Activity
OVCAR-5 = assay: Growth inhibition of human OVCAR5 cells assessed as cell growth at 100 nM relative to untreated control; type: functional; conditions: read-out: Activity
SN12C = assay: Growth inhibition of human SN12C cells assessed as cell growth at 100 nM relative to untreated control; type: functional; conditions: read-out: Activity
NCI-H23 [3] = assay: Growth inhibition of human NCI-H23 cells assessed as cell growth at 1 nM relative to untreated control; type: functional; conditions: read-out: Activity
LOX IMVI = assay: Growth inhibition of human LOXIMVI cells assessed as cell growth at 1 nM relative to untreated control; type: functional; conditions: read-out: Activity
UACC-62 = assay: Growth inhibition of human UACC62 cells assessed as cell growth at 1 uM relative to untreated control; type: functional; conditions: read-out: Activity
OVCAR-8 = assay: Growth inhibition of human OVCAR8 cells assessed as cell growth at 1 uM relative to untreated control; type: functional; conditions: read-out: Activity
786-0 [4] = assay: Growth inhibition of human 786-0 cells assessed as cell growth at 1 nM relative to untreated control; type: functional; conditions: read-out: Activity
TK-10 = assay: Growth inhibition of human TK10 cells assessed as cell growth at 1 nM relative to untreated control; type: functional; conditions: read-out: Activity
BT-549 = assay: Growth inhibition of human BT549 cells assessed as cell growth at 1 nM relative to untreated control; type: functional; conditions: read-out: Activity
HL-60(TB) [5] = assay: Growth inhibition of human HL-60(TB) cells assessed as cell growth at 10 nM relative to untreated control; type: functional; conditions: read-out: Activity
K562 = assay: Growth inhibition of human K562 cells assessed as cell growth at 10 nM relative to untreated control; type: functional; conditions: read-out: Activity
A549 = assay: Growth inhibition of human A549 cells assessed as cell growth at 10 nM relative to untreated control; type: functional; conditions: read-out: Activity
NCI-H226 = assay: Growth inhibition of human NCI-H226 cells assessed as cell growth at 10 nM relative to untreated control; type: functional; conditions: read-out: Activity
MDA-MB-231 = assay: Growth inhibition of human MDA-MB-231 cells assessed as cell growth at 1 uM relative to untreated control; type: functional; conditions: read-out: Activity
HL-60(TB) [6] = assay: Growth inhibition of human HL-60(TB) cells assessed as cell growth at 10 uM relative to untreated control; type: functional; conditions: read-out: Activity
NCI-H460 = assay: Growth inhibition of human NCI-H460 cells assessed as cell growth at 10 uM relative to untreated control; type: functional; conditions: read-out: Activity
COLO 205 = assay: Growth inhibition of human COLO205 cells assessed as cell growth at 10 uM relative to untreated control; type: functional; conditions: read-out: Activity; outline: as §1
SF-295 = assay: Growth inhibition of human SF295 cells assessed as cell growth at 10 uM relative to untreated control; type: functional; conditions: read-out: Activity
MDA-MB-435 = assay: Growth inhibition of human MDA-MB-435 cells assessed as cell growth at 10 uM relative to untreated control; type: functional; conditions: read-out: Activity
786-0 [7] = assay: Growth inhibition of human 786-0 cells assessed as cell growth at 10 uM relative to untreated control; type: functional; conditions: read-out: Activity
RXF 393 = assay: Growth inhibition of human RXF393 cells assessed as cell growth at 10 uM relative to untreated control; type: functional; conditions: read-out: Activity
UO-31 [8] = assay: Growth inhibition of human UO31 cells assessed as cell growth at 10 uM relative to untreated control; type: functional; conditions: read-out: Activity
T47D = assay: Growth inhibition of human T47D cells assessed as cell growth at 10 uM relative to untreated control; type: functional; conditions: read-out: Activity
[9] = Growth inhibition of human […] cells; type: functional
NCI-H522 = assay: Growth inhibition of human NCI-H522 cells; type: functional
SF-539 [10] = assay: Growth inhibition of human SF539 cells; type: functional; conditions: read-out: LC50 (the source's name)
SNB-75 = assay: Growth inhibition of human SNB75 cells; type: functional
OVCAR-4 = assay: Growth inhibition of human OVCAR4 cells; type: functional
SK-OV-3 = assay: Growth inhibition of human SKOV3 cells; type: functional
PC-3 [11] = assay: Growth inhibition of human PC3 cells after 24 hrs by trypan blue exclusion method; type: functional; conditions: PC-3, 24 h
Outline: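 PC-3 cells grown in phenol red-free IMEM with 10% FBS, 2 mM glutamine and penicillin/streptomycin at 37 °C, 5% CO2. Seeded in triplicate at 1.5 × 10⁴ cells/well. After 24 h, treated with DMSO vehicle or 1, 5, 15, 30 or 60 μM compound for 24 h. Cells trypsinized, stained with 0.4% trypan blue, and live and dead cells counted by hemocytometer. Mean ± SEM of three independent observations.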

PC-3 [12] = assay: […] in RASSF1A gene expression in human PC3 cells at 5 uM after 3 days hrs by RT-PCR; type: functional, cell-based
[13] = biological target: DNA (cytosine-5)-methyltransferase 3A (Homo sapiens) (UniProt Q9Y6K1); assay: Binding affinity to DNMT3a in human PC3 cells cytoplasm at 5 uM after 6 hrs by antibody staining; type: cell-based; conditions: PC-3
Sequence of DNA (cytosine-5)-methyltransferase 3A (Homo sapiens) (Q9Y6K1 whole entry, looked up): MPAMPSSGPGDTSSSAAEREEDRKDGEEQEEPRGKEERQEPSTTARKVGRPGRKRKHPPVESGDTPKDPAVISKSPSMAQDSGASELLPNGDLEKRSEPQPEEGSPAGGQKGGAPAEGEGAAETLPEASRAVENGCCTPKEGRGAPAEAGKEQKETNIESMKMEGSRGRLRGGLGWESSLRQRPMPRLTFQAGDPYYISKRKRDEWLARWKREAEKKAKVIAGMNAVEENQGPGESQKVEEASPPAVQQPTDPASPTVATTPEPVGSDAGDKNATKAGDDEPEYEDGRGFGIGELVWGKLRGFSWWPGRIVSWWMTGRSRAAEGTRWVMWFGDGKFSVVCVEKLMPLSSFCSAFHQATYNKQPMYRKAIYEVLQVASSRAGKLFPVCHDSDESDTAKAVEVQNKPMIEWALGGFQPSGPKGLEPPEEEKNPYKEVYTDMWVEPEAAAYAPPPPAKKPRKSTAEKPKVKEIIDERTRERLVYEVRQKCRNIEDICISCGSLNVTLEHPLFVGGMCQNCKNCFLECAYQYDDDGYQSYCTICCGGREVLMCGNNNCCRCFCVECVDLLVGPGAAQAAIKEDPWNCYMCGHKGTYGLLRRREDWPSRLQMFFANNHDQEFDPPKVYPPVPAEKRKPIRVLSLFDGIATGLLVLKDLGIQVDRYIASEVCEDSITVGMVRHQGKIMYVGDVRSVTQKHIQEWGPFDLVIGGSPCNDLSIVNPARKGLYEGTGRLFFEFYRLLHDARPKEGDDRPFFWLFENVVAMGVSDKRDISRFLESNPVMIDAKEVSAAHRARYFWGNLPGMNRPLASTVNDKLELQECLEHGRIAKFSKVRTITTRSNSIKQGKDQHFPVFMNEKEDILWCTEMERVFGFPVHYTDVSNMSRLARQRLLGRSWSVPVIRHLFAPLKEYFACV
Outline: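 PC-3 cells were plated overnight on fibronectin/[…]-coated slides and treated with 5 μM compound or DMSO for 1-6 h. Cells were PBS-washed, fixed in 4% formaldehyde, and stained with propidium iodide (nuclei) and anti-DNMT3a or anti-DNMT3b antibody. The compound was excited at 725 nm by multiphoton laser and imaged through a 500-550 nm filter by confocal microscopy.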

HL-60(TB) [14] = assay: Growth inhibition of human HL-60(TB) cells assessed as cell growth at 1 nM relative to untreated control; type: functional; conditions: read-out: Activity
UO-31 [15] = assay: Growth inhibition of human UO31 cells; type: functional
[16] = Growth inhibition of human Hs 578T cells; type: functional
IGROV-1 = assay: Growth inhibition of human IGROV1 cells assessed as cell growth at 10 nM relative to untreated control; type: functional; conditions: read-out: Activity
[17] = read-out: LC50 (the source's name)

What does the source list for `COc1ccc2c(c1)[nH]c1c(C)c(OS(=O)(=O)c3cccc4c(N(C)C)cccc34)ccc12`?
growth at 0.1 µM (HOP-62): 106%; growth at 0.1 µM (NCI-H23 [1]): 81%; growth at 0.1 µM (SF-539 [2]): 87%; growth at 0.1 µM (SK-MEL-28): 75%; growth at 0.1 µM (OVCAR-5): 103%; growth at 0.1 µM (SN12C): 97%; growth at 0.001 µM (NCI-H23 [3]): 89%; growth at 0.001 µM (LOX IMVI): 95%; growth at 1 µM (UACC-62): 28%; growth at 1 µM (OVCAR-8): 44%; growth at 0.001 µM (786-0 [4]): 101%; growth at 0.001 µM (TK-10): 97%; growth at 0.001 µM (BT-549): 100%; growth at 0.01 µM (HL-60(TB) [5]): 83%; growth at 0.01 µM (K562): 98%; growth at 0.01 µM (A549): 97%; growth at 0.01 µM (NCI-H226): 88%; growth at 1 µM (MDA-MB-231): 49%; growth at 10 µM (HL-60(TB) [6]): -18%; growth at 10 µM (NCI-H460): -3%; growth at 10 µM (COLO 205): 1%; growth at 10 µM (SF-295): 1%; growth at 10 µM (MDA-MB-435): -1%; growth at 10 µM (786-0 [7]): 6%; growth at 10 µM (RXF 393): -32%; growth at 10 µM (UO-31 [8]): 24%; growth at 10 µM (T47D): 2%; GI50 [9]: 2.84 µM; TGI [9]: 24 µM; CC50 [9, 17]: > 100 µM; GI50 (NCI-H522): 9.97 µM; TGI (NCI-H522): > 100 µM; CC50 (NCI-H522; [17]): > 100 µM; CC50 (SF-539 [10]): > 100 µM; GI50 (SNB-75): 4.48 µM; TGI (SNB-75): 47.1 µM; CC50 (SNB-75; [17]): > 100 µM; GI50 (OVCAR-4): 7.4 µM; TGI (OVCAR-4): > 100 µM; CC50 (OVCAR-4; [17]): > 100 µM; GI50 (SK-OV-3): 5.47 µM; TGI (SK-OV-3): > 100 µM; CC50 (SK-OV-3; [17]): > 100 µM; GI50 (PC-3 [11]): 1.5 µM; Activity (PC-3 [12]): Active; Activity [13]: inactive; growth at 0.001 µM (HL-60(TB) [14]): 88%; GI50 (UO-31 [15]): 13.6 µM; TGI (UO-31 [15]): > 100 µM; CC50 (UO-31 [15]; [17]): > 100 µM; GI50 [16]: 36.3 µM; TGI [16]: 93.7 µM; CC50 [16, 17]: > 100 µM; growth at 0.01 µM (IGROV-1): 110%
